# Test results reported in ChEMBL document CHEMBL1828544, “Structural modification of honokiol, a biphenyl occurring in Magnolia officinalis: the evaluation of honokiol analogues as inhibitors of angiogenesis and for their cytotoxicity and structure-activity relationship” (J Med Chem, 2011).
# pIC50: −log10 of the molar value.
# What was measured:
# Assay type in all cases: functional, cell-based
# [1] = system: HUVEC; assay: Antiproliferative activity against human HUVEC cells after 24 hrs by MTT assay
# Summary of the method: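 Primary HUVECs grown on gelatin in M-199 with 20% FBS, 10 ng/mL bFGF, 2 ng/mL VEGF, 5% CO2, 37 °C. Cells (5 × 10^3/well) exposed to a range of compound concentrations for 24 h. MTT added for 3 h, formazan dissolved in DMSO, absorbance read at 570 nm. IC50 from percentage growth versus untreated control.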
# [2] = system: HepG2; assay: Antiproliferative activity against human HepG2 cells after 24 hrs by MTT assay; settings: HepG2, 24 h
# Summary of the method: (§1)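 Cells (5 × 10^3/well) kept at 37 °C, 5% CO2 and treated with varied compound concentrations for 24 h. MTT given for a further 3 h, precipitate dissolved in DMSO, absorbance taken at 570 nm. IC50 calculated from percentage growth relative to untreated control.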
# [3] = Antiproliferative activity against mouse LL/2 cells after 24 hrs by MTT assay; settings: Lewis lung carcinoma; summary of the method: as §1
# [4] = system: A549; assay: Antiproliferative activity against human A549 cells after 24 hrs by MTT assay; settings: A549, 24 h; summary of the method: as §1
SMILES,pIC50 [1],pIC50 [2],pIC50 [3],pIC50 [4]
C=CCc1cc(C=O)c(OCC(=O)OCC)c(-c2ccc(OCC(=O)OCC)c(CC=C)c2)c1,4.06,< 4.07,4.58,< 4.07
C=CCc1ccc(OCCC)c(-c2ccc(OCCC)c(CC=C)c2)c1,< 4.00,< 3.94,< 3.94,< 3.94
C=CCc1ccc(O)c(-c2ccc(OCCC)c(CC=C)c2)c1,4.05,< 3.89,4.19,4.08
C=CCc1ccc(OCC)c(-c2ccc(OCC)c(CC=C)c2)c1,< 4.00,< 3.91,< 3.91,< 3.91
C=CCc1ccc(OC)c(-c2cccc([N+](=O)[O-])c2)c1,< 4.00,< 4.00,4.05,< 4.00
C=CC(C)(C)c1cc(-c2ccc(OC)cc2)ccc1O,< 4.00,4.04,< 4.00,< 4.00
C=CCc1cc(-c2ccc(OC)cc2)ccc1O,< 4.00,< 4.00,< 4.00,< 4.00
C=CCOc1ccc(-c2ccc(OC)cc2)cc1CC=C,< 4.00,< 4.00,< 4.00,< 4.00
C=CCc1cc(-c2cccc(NC(C)=O)c2)ccc1OC,< 4.00,4.22,4.19,< 4.00
C=CCc1ccc(OC)c(-c2ccc(OC)c(CC=C)c2)c1,< 4.00,< 3.87,< 3.87,–
C=CCc1cc(-c2ccc(OC)cc2OC)ccc1O,< 4.00,< 4.00,< 4.00,< 4.00
C=CCc1cc(-c2cccc(C(F)(F)F)c2)ccc1O,4.12,4.23,4.18,4.14
C=CCc1cc(-c2cccc([N+](=O)[O-])c2)ccc1OC,< 4.00,< 4.00,< 4.00,< 4.00
C=CCc1cc(-c2cccc(SC)c2)ccc1O,< 4.00,< 4.00,< 4.00,4.18
C=CCc1ccc(O)c(-c2ccc(OCC)c(CC=C)c2)c1,4.17,4.13,4.21,4.29
C=CCc1cc(-c2ccc(F)cc2)ccc1O,< 4.00,< 4.00,< 4.00,< 4.00
C=CCc1cc(-c2ccc(OC)cc2)ccc1OC,< 4.00,< 4.00,< 4.00,< 4.00
C=CCc1cc(-c2cccc([N+](=O)[O-])c2)ccc1O,< 4.00,< 4.00,< 4.00,< 4.00
C=CCc1cc(CO)c(O)c(-c2ccc(O)c(CC=C)c2)c1,< 4.00,< 3.87,< 3.87,< 3.87
C=CCc1ccc(OC(C)C)c(-c2ccc(OC(C)C)c(CC=C)c2)c1,< 4.00,< 3.94,< 3.94,< 3.94
C=CCc1ccc(OCC)c(-c2ccc(O)c(CC=C)c2)c1,4.17,4.15,4.17,4.09
C=CCc1ccc(OC)c(-c2ccc(OC)cc2)c1,< 4.00,< 4.00,4.15,4.02
C=CCc1ccc(OCC(=O)OCC)c(-c2ccc(OCC(=O)OCC)c(CC=C)c2)c1,< 4.00,4.16,< 4.04,< 4.04
C=CCc1ccc(OC)c(-c2ccc(O)c(CC=C)c2)c1,4.21,4.24,3.97,–
C=CCc1cc(-c2ccccc2)ccc1O,< 4.00,< 4.00,< 4.00,< 4.00
C=CCOc1ccc(-c2cccc([N+](=O)[O-])c2)cc1CC=C,< 4.00,< 4.00,< 4.00,< 4.00
C=CCc1cc(-c2cccc(OC)c2)ccc1O,< 4.00,< 4.00,< 4.00,< 4.00
